From ChEMBL document CHEMBL2016546, “Synthesis, characterization, molecular docking and cytotoxic activity of novel plumbagin hydrazones against breast cancer cells” (Bioorg Med Chem Lett, 2012)
Active and inactive are the calls of the source. The calls are words filed in the database; no cut-off is given here.

Tests used:
[1] = Partition coefficient, log P pf the compound; assay type: physicochemical; details: octanol/water
[2] = biological target: Transcription factor p65 (Homo sapiens) (UniProt Q04206); assay: Inhibition of NFkappaB p65 subunit expression in human MDA-MB-231 cells at 1.5 uM after 48 hrs by Western blot analysis; assay type: cell-based
Chain of Transcription factor p65 (Homo sapiens) (Q04206 whole entry): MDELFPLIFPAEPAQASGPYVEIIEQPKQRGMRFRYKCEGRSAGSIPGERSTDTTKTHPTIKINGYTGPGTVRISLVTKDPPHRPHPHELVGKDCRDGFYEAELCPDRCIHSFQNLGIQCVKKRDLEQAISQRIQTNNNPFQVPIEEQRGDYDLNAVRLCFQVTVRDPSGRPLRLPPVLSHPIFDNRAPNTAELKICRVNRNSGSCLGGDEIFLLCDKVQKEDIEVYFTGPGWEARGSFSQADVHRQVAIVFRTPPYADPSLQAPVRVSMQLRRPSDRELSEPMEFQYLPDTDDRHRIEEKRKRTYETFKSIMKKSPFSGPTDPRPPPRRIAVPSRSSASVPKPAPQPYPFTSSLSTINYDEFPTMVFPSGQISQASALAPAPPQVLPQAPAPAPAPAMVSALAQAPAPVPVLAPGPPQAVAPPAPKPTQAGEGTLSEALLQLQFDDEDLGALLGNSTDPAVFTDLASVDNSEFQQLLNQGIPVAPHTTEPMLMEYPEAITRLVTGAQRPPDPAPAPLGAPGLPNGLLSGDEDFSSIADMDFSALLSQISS
How it was run: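 MDA-MB-231 cells were exposed to compounds for 48 h, with a vehicle-treated control. NF-κB p65 subunit levels were detected by Western blot, using β-actin as the protein loading control.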

MDA-MB-468 = assay: Antiproliferative activity against ER-negative human MDA-MB-468 cells after 48 hrs by MTT assay; assay type: functional, cell-based; details: MDA-MB-468, 48 h
How it was run: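 MDA-MB-468 cells plated at 3 × 10³/well in medium containing 10% fetal calf serum, penicillin (50 U/mL) and streptomycin, at 37 °C under 5% CO₂. DMSO-dissolved compounds were added 24 h post-seeding and exposure lasted 48 h. MTT (0.5 mg/mL) was applied for 2 h at 37 °C, then DMSO for 30 min at room temperature. Eight wells per treatment, at least three independent repeats.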

MCF7 = assay: Antiproliferative activity against ER-positive human MCF7 cells after 48 hrs by MTT assay; details: MCF7, 48 h
MDA-MB-231 = assay: Antiproliferative activity against ER-negative human MDA-MB-231 cells after 48 hrs by MTT assay; details: MDA-MB-231, 48 h

logP ([1]; read-out: logP) | inhibition [2] | IC50 (MDA-MB-468) [nM] | IC50 (MCF7) [nM] | IC50 (MDA-MB-231) [nM] | SMILES | logP [1]
4.17 | Active | 2900 | 5300 | 3800 | CC1=C/C(=N\NC(=O)c2ccccc2O)c2c(O)cccc2C1=O | 
4 | Active | 2000 | 2800 | 2100 | CC1=C/C(=N\NC(=O)c2ccccc2)c2c(O)cccc2C1=O | 
2.86 | Active | 3300 | 6200 | 3300 | CC1=C/C(=N\NC(=O)c2ccncc2)c2c(O)cccc2C1=O | 
3.13 | Active | 1900 | 2700 | 1900 | CC1=C/C(=N\NC(=O)c2cccnc2)c2c(O)cccc2C1=O | 

SMILES | logP ([1]; read-out: logP) | inhibition [2] | IC50 (MDA-MB-468) [nM] | IC50 (MCF7) [nM] | IC50 (MDA-MB-231) [nM] | logP [1]
CC1=CC(=O)c2c(O)cccc2C1=O [PLUMBAGIN] |  | Active | 2500 | 5500 | 3500 | 0.89
